Test results: ChEMBL document CHEMBL1687926, “14-Aminocamptothecins: their synthesis, preclinical activity, and potential use for cancer treatment” (J Med Chem, 2011)

Assays:
NCI-H460 [1] = test: Cytotoxicity against human H460 cells after 72 hrs by alamar blue assay; type: functional, cell-based
Method in brief: (§1)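 Cells seeded at 4 × 10³ per well and grown 24 h. Compounds dissolved in DMSO and diluted in medium to final concentrations, then incubated 72 h at 37 °C, 5% CO₂. Viable cells read by AlamarBlue; IC₅₀ taken as the concentration giving 50% growth inhibition.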

PC-3 = test: Cytotoxicity against human PC3 cells after 72 hrs by alamar blue assay; type: functional, cell-based; details: PC-3, 72 h; method in brief: as §1
HT-29 = test: Cytotoxicity against human HT-29 cells after 72 hrs by alamar blue assay; type: functional, cell-based; details: HT-29, 72 h; method in brief: as §1
SK-MEL-2 = test: Cytotoxicity against human SK-MEL-2 cells after 72 hrs by alamar blue assay; type: functional, cell-based; details: SK-MEL-2, 72 h; method in brief: as §1
A-375 = test: Cytotoxicity against human A375 cells after 72 hrs by alamar blue assay; type: functional, cell-based; details: A-375, 72 h; method in brief: as §1
Malme-3M = test: Cytotoxicity against human MALME-3M cells after 72 hrs by alamar blue assay; type: functional, cell-based; method in brief: as §1
DU-145 = test: Cytotoxicity against human DU145 cells after 72 hrs by alamar blue assay; type: functional, cell-based; details: DU-145, 72 h; method in brief: as §1
LNCaP = test: Cytotoxicity against human LNCAP cells after 72 hrs by alamar blue assay; type: functional, cell-based; method in brief: as §1
IGROV-1 = test: Cytotoxicity against human IGROV1 cells after 72 hrs by alamar blue assay; type: functional, cell-based; details: IGROV-1, 72 h; method in brief: as §1
NCI-H460 [2] = test: Cytotoxicity against human H460 cells after 72 hrs by alamar blue assay in presence of 40 mg/ml HSA; type: functional, cell-based; details: NCI-H460, 72 h
Method in brief: (§2)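 H460 cells seeded at 4 × 10³ per well and grown 24 h. Compounds then cocultured with cells for 72 h at 37 °C, with or without 40 mg/mL human serum albumin. Viability read by AlamarBlue; IC₅₀ = 50% growth inhibition. Ratio compares the IC₅₀ with HSA to the IC₅₀ without.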

NCI-H460 [3] = test: Ratio IC50 for human H460 cells after 72 hrs in presence of 40 mg/ml HSA to IC50 for human H460 cells after 72 hrs; type: functional; method in brief: as §2
[4] = Cytotoxicity against human MESSA cells after 72 hrs by alamar blue assay; type: functional, cell-based; details: MES-SA; method in brief: as §1
[5] = Cytotoxicity against human MES-SA/Dx5 cells overexpressing MDR1 after 72 hrs by alamar blue assay; type: functional, cell-based; details: MES-SA/Dx5, 72 h; method in brief: as §1
NCI-H69 = test: Cytotoxicity against human H69 cells after 72 hrs by alamar blue assay; type: functional, cell-based; details: NCI-H69, 72 h; method in brief: as §1
[6] = Resistance ratio of IC50 for human MES-SA/Dx5 cells overexpressing MDR1 after 72 hrs to IC50 for human MESSA cells after 72 hrs; type: functional
Method in brief: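 Cytotoxicity compared in MDR1-overexpressing lines and their parental wild-type lines. 72 h exposure at 37 °C, viability by AlamarBlue, IC₅₀ at 50% growth inhibition. Resistance ratio = IC₅₀ in overexpressing line / IC₅₀ in parental line.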

[7] = Cytotoxicity against human bone marrow cell by CFU-GM assay; type: cell-based
[8] = Cytotoxicity against mouse bone marrow cell by CFU-GM assay; type: cell-based
Method in brief: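 CFU-GM colony assay on normal human bone marrow (thawed) or mouse femoral marrow (freshly extracted). Human colonies scored after 16-18 days. IC₅₀ taken from triplicate assays.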

[9] = Ratio of IC50 for mouse bone marrow cell to IC50 for human bone marrow cell; type: cell-based; details: bone marrow cells
Method in brief: (§3)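 CFU-GM colony assay in triplicate at 2 × 10⁴ cells per culture, using thawed normal human bone marrow or fresh mouse femoral marrow. Colonies were scored after 16-18 days. The IC50 or IC90 from each species gave the mouse/human ratio.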

[10] = Ratio of IC90 for mouse bone marrow cell to IC90 for human bone marrow cell; type: ADME, cell-based; details: bone marrow cells; method in brief: as §3
[11] = Tmax in CD-1 mouse plasma at 50 mg/kg, ip by LC/MS/MS analysis; type: ADME, organism-based; design: dose 50 mg/kg, route intraperitoneal
Method in brief: (§4)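 CD-1 mice (~25 g) given 50 mg/kg ip in 5% DMSO/5% Tween 80 in water; three mice per time point, sampled up to 480 min. Blood taken by cardiac puncture into EDTA, then whole brain excised and homogenized in water. Proteins precipitated with ice-cold acetonitrile containing propranolol internal standard; supernatant analysed by HPLC/MS/MS.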

[12] = Cmax in CD-1 mouse plasma at 50 mg/kg, ip by LC/MS/MS analysis; type: ADME, organism-based; design: dose 50 mg/kg, route intraperitoneal; method in brief: as §4
[13] = AUC in CD-1 mouse plasma at 50 mg/kg, ip by LC/MS/MS analysis; type: ADME, organism-based; design: dose 50 mg/kg, route intraperitoneal; method in brief: as §4
[14] = Half life in CD-1 mouse plasma at 50 mg/kg, ip by LC/MS/MS analysis; type: ADME, organism-based; design: dose 50 mg/kg, route intraperitoneal; method in brief: as §4
[15] = Tmax in CD-1 mouse brain at 50 mg/kg, ip by LC/MS/MS analysis; type: ADME, organism-based; design: dose 50 mg/kg, route intraperitoneal; method in brief: as §4
[16] = Cmax in CD-1 mouse brain at 50 mg/kg, ip by LC/MS/MS analysis; type: ADME, organism-based; design: dose 50 mg/kg, route intraperitoneal; method in brief: as §4
[17] = AUC in CD-1 mouse brain at 50 mg/kg, ip by LC/MS/MS analysis; type: ADME, organism-based; design: dose 50 mg/kg, route intraperitoneal; method in brief: as §4
[18] = Half life in CD-1 mouse brain at 50 mg/kg, ip by LC/MS/MS analysis; type: ADME, organism-based; design: dose 50 mg/kg, route intraperitoneal; method in brief: as §4
[19] = Ratio of drug level in brain to plasma in CD-1 mouse at 50 mg/kg, ip; type: ADME, organism-based; design: dose 50 mg/kg, route intraperitoneal; method in brief: as §4
NCI-H460 [20] = test: Antitumor activity against human H460 cells xenografted in nu/nu mouse assessed as tumor growth inhibition at 30 mg/kg, po QD for 5 days followed by 2days without treatment for 2 weeks; type: functional; design: scale not given: the % may be the effect or the level left
Method in brief: (§5)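 Female nude (nu/nu) mice (males for prostate model) implanted sc in the flank with tumor cells (1 × 10⁶ for H460). Dosing began at 100-150 mm³, 10 mice/group. Oral gavage in 5% DMSO/5% Tween 80/1% CMC in water, 5 days on/2 off per cycle, 2 or 4 cycles. Volume = length×width²/2, measured twice weekly. TGI = (1 − ΔT/ΔC)×100; TGD = extra days to reach 500 mm³ versus control.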

NCI-H460 [21] = test: Antitumor activity against human H460 cells xenografted in nu/nu mouse assessed as tumor growth delay at 30 mg/kg, po QD for 5 days followed by 2days without treatment for 2 weeks; type: functional; method in brief: as §5
Mus musculus = test: Toxicity in nu/nu mouse assessed as body weight loss at 30 mg/kg, po QD for 5 days followed by 2 days without treatment for 2 weeks; type: organism-based; design: dose 30 mg/kg, route oral; details: in vivo
Method in brief: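 Female nude (nu/nu) mice (males for prostate model) bearing sc xenografts, dosing started at 100-150 mm³, 10/group. Oral gavage in 5% DMSO/5% Tween 80/1% CMC in water, QD 5 days on/2 off per cycle, 2 or 4 cycles. Body weight recorded twice weekly; maximum loss reported.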

H69AR = test: Cytotoxicity against human H69AR cells overexpressing MRP1 after 72 hrs by alamar blue assay
[22] = Resistance ratio of IC50 for human H69AR cells overexpressing MRP1 after 72 hrs s to IC50 for human H69 cells after 72 hrs

CC[C@@]1(O)C(=O)OCc2c1c(N)c1n(c2=O)Cc2cc3ccccc3nc2-1
IC50 (NCI-H460 [1]; Homo sapiens, NCI-H460, 72 h): 18 nM
IC50 (NCI-H460 [1]; nci-h460): 23 nM
IC50 (PC-3): 43 nM
IC50 (HT-29): 230 nM
IC50 (SK-MEL-2): 170 nM
IC50 (A-375): 22 nM
IC50 (Malme-3M): 780 nM
IC50 (DU-145): 780 nM
IC50 (LNCaP): 110 nM
IC50 (IGROV-1): 120 nM
IC50 (NCI-H460 [2]): 120 nM
Ratio (NCI-H460 [3]): 5
IC50 [4]: 58 nM
IC50 [5]: 60 nM
IC50 (NCI-H69): 91 nM
Ratio [6]: 1
IC50 ([7]; Homo sapiens, Bone marrow cell): 710 nM
IC90 ([7]; human, bone marrow cells): 4800 nM
IC50 [8]: 10 nM
selectivity ratio [9]: 6
selectivity ratio [10]: 4
Tmax [11]: 0.5 h
Cmax [12]: 600 ng/mL
AUC [13]: 1500 ng·h/mL
half-life [14]: 4.17 h
Tmax [15]: 0.5 h
Cmax [16]: 600 ng/mL
AUC [17]: 1670 ng·h/mL
half-life [18]: 3.5 h
Kp [19]: 101
Activity (NCI-H460 [20]): 79%
Time (NCI-H460 [21]): 15 days
Activity (Mus musculus): 4%
IC50 (H69AR): 91 nM
Ratio [22]: 1
